Source: ChEMBL document CHEMBL1821582, “SAR analysis of innovative selective small molecule antagonists of sphingosine-1-phosphate 4 (S1P₄) receptor” (Bioorg Med Chem Lett, 2011)
The source made the active and inactive calls. The rule behind the calls is not given here.

What was measured:
[1] = molecular target: T1, Sphingosine 1-phosphate receptor 4 (Homo sapiens, UniProt O95977); assay: Antagonist activity at human S1P4 receptor expressed in EDG6-bla U2OS cells coexpressing human endothelial differentiation gene 6 linked to GAL4-VP16 assessed as beta-lactamase expression by FRET assay; format: functional, cell-based
T1 sequence (O95977 whole entry): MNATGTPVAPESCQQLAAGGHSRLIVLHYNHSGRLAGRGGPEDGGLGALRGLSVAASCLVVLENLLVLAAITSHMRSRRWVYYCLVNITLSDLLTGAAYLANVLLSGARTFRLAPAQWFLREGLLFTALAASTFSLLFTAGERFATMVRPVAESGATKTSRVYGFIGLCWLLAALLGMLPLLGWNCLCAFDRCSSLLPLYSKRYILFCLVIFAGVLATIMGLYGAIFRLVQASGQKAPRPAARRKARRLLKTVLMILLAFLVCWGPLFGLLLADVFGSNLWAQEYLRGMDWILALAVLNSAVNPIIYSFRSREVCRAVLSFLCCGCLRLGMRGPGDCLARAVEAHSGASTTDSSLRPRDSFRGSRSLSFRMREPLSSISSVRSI
Procedure, shortened: (§1)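 Human EDG6 (S1P4) Tango assay in U2OS cells: the receptor is fused via a TEV protease site to a GAL4-VP16 transcription factor, with a co-expressed beta-arrestin/TEV protease fusion. Read-out is a beta-lactamase reporter driven by a UAS response element. Compounds were tested up to 25 μM, with percentage inhibition at 25 μM; values are the mean of n = 3 determinations.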

[2] = molecular target: T2, Sphingosine 1-phosphate receptor 5 (Homo sapiens, UniProt Q9H228); assay: Inhibition of S1P5 receptor at 25 uM
T2 sequence (Q9H228 whole entry): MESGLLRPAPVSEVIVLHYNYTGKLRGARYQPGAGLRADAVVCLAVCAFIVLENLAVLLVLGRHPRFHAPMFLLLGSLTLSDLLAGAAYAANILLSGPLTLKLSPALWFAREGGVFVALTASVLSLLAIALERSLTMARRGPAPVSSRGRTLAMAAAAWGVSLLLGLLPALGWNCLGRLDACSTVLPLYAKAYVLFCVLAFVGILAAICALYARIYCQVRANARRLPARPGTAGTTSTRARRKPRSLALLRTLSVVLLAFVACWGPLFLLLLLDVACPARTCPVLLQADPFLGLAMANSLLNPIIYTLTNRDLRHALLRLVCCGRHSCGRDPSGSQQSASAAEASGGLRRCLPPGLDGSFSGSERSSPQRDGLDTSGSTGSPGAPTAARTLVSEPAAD

[3] = molecular target: T3, Sphingosine 1-phosphate receptor 3 (Homo sapiens, UniProt Q99500); assay: Inhibition of S1P3 receptor at 25 uM
T3 sequence (Q99500 whole entry): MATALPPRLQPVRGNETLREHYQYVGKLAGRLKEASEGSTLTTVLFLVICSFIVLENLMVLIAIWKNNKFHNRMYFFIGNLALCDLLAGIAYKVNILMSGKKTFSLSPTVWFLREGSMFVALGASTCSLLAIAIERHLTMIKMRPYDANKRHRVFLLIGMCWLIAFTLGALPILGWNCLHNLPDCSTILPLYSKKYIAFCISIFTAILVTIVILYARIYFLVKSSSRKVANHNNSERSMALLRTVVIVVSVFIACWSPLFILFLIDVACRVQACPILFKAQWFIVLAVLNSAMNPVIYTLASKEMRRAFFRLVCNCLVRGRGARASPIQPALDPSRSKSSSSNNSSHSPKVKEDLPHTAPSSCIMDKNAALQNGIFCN

[4] = molecular target: T4, Sphingosine 1-phosphate receptor 2 (Homo sapiens, UniProt O95136); assay: Inhibition of S1P2 receptor at 25 uM
T4 sequence (O95136 whole entry): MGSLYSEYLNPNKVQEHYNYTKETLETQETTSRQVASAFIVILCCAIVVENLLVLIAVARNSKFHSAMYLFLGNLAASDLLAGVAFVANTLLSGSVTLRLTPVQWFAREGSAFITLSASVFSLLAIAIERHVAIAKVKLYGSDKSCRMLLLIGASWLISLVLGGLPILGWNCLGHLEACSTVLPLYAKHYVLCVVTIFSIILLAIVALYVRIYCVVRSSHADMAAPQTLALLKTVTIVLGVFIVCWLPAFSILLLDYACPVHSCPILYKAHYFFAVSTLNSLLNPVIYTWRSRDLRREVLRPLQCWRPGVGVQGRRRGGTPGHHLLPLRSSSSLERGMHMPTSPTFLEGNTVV

[5] = molecular target: T5, Sphingosine 1-phosphate receptor 1 (Homo sapiens, UniProt P21453); assay: Inhibition of S1P1 receptor at 25 uM
T5 sequence (P21453 whole entry): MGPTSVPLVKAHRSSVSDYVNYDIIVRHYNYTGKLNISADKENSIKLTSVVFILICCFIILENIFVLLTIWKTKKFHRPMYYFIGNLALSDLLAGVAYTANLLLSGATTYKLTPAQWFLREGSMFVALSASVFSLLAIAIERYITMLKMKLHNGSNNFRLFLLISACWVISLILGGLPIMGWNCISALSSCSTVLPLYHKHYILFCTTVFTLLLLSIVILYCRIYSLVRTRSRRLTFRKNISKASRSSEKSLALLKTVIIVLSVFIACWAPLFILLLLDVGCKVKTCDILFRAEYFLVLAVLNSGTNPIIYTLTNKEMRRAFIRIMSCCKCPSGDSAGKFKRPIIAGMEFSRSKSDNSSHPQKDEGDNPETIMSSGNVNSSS

[6] = molecular target: T4, Sphingosine 1-phosphate receptor 2; assay: Antagonist activity at S1P2 receptor; format: functional
[7] = molecular target: T4, Sphingosine 1-phosphate receptor 2; assay: Inhibition of S1P2 receptor; conditions: concentration not given here
[8] = molecular target: T5, Sphingosine 1-phosphate receptor 1; assay: Antagonist activity at S1P1 receptor upto 25 uM; format: functional
[9] = molecular target: T6, Sphingosine 1-phosphate receptor 4 (Homo sapiens) (UniProt O95977); assay: Antagonist activity at human S1P4 receptor expressed in EDG6-bla U2OS cells coexpressing human endothelial differentiation gene 6 linked to GAL4-VP16 assessed as beta-lactamase expression at 25 uM by FRET assay; format: functional, cell-based; procedure, shortened: as §1
T6 sequence (whole entry): T1 sequence (O95977 whole entry)

[10] = molecular target: T3, Sphingosine 1-phosphate receptor 3; assay: Antagonist activity at S1P3 receptor; format: functional
[11] = molecular target: T5, Sphingosine 1-phosphate receptor 1; assay: Antagonist activity at S1P1 receptor; format: functional
[12] = molecular target: T2, Sphingosine 1-phosphate receptor 5; assay: Antagonist activity at S1P5 receptor; format: functional

Cc1ccc(C)c(-c2oc(C(=O)Nc3c(C)cccc3C)cc2C)c1
IC50 [1]: 911 nM

Cc1ccc(C)c(-c2cccc(C(=O)Nc3c(C)cccc3C)c2)c1
inhibition [2]: 40%
inhibition [3]: 40%
inhibition [4]: 25%
inhibition [5]: 30%
IC50 [1]: 75 nM

Cc1ccc(C)c(-c2cc(C(=O)Nc3c(C)cccc3C)co2)c1
IC50 [1]: 233 nM

Cc1ccc(C)c(-c2coc(C(=O)Nc3c(C)cccc3C)c2)c1
IC50 [1]: 211 nM

Cc1ccc(C)c(-c2cc(C)c(C(=O)Nc3c(C)cccc3C)o2)c1
IC50 [1]: 173 nM

Cc1ccc(C)c(-c2ccc(C(=O)Nc3c(C)cccc3C)s2)c1
inhibition [2]: 30%
inhibition [3]: 35%
IC50 [6]: 1100 nM
inhibition [7]: 40%
Activity [8]: inactive
IC50 [1]: 59 nM

Cc1ccc(C)c(-c2ccc(C(=O)Nc3c(C)cccc3C)n2C)c1
IC50 [1]: 6300 nM

Cc1cccc(C)c1NC(=O)c1cccc(-c2cc(Cl)ccc2Cl)n1
Activity [9]: inactive

Cc1cccc(C)c1NCc1ccc(-c2cc(Cl)ccc2Cl)o1
Activity [9]: inactive

Cc1cccc(C)c1NC(=O)c1ccc(-c2cc(Cl)ccc2Cl)o1
IC50 [10]: > 20000 nM
IC50 [11]: > 20000 nM

Cc1ccc(C)c(-c2cc(C(=O)Nc3c(C)cccc3C)ccc2C)c1
IC50 [1]: 2400 nM

CCc1cccc(C)c1NC(=O)c1nnc(-c2cc(Cl)ccc2Cl)o1
Activity [9]: inactive

Cc1ccc(C)c(-c2ccc(C(=O)Nc3c(C)cccc3C)o2)c1
IC50 [10]: > 20000 nM
IC50 [12]: > 20000 nM
IC50 [11]: > 20000 nM
